From ChEMBL document CHEMBL5608261, “Pharmacophore Establishment and Optimization of Saturated 1,6-Naphthyridine-Fused Quinazolinones that Inhibit Meningoencephalitis-Causing Naegleria fowleri” (J Med Chem, 2024)

Assays:
[1] = Selectivity index, ratio of CC50 for cytotoxicity against human SH-SY5Y cells to EC50 for anti-amoebic activity against Naegleria fowleri Nf69 (ATCC 30215) assessed as inhibition of amoeba growth; type: toxicity, cell-based; conditions: for selectivity ratio: SH-SY5Y cells, read-out: Ratio CC50/EC50
[2] = tested on: Naegleria fowleri; assay: Anti-ameobic activity against Naegleria fowleri Nf69 (ATCC 30215) trophozoites assessed as inhibition of amoeba growth incubated for 48 hrs by CellTiter-Glo assay; type: functional, organism-based
Outline: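 Axenic Nf69 trophozoites were seeded at 1 × 10^4 cells/mL in Nelson's complete medium with 10% heat-inactivated FBS. Compound was added at 20 to 0.375 μM (lower ranges for very potent compounds), with vehicle controls, for 48 h at 37 °C and 5% CO2. CellTiter-Glo luminescence gave % growth inhibition versus controls, and triplicate means were fitted to dose–response curves for EC50.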

[3] = tested on: SH-SY5Y; assay: Cytotoxicity against human SH-SY5Y cells assessed as reduction in cell viability incubated for 72 hrs by CellTiter-Glo assay; type: toxicity, cell-based; conditions: sh-sy5y, 72 h
Outline: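 SH-SY5Y cells at 2000 per well attached overnight at 37 °C. Compound from 20 mM DMSO stocks was added in triplicate as a dose series starting at 20 μM, with doxorubicin as positive control.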

[4] = Metabolic stability in CD-1 mouse liver microsomes assessed as half-life incubated for 60 mins by LC-MS/MS analysis; type: ADME, Microsome; conditions: 1 h
Outline: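 Half-life measured in CD-1 mouse liver microsomes with NADPH over a 60 min exposure.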

[5] = Naegleria fowleri, Nf69 (ATCC 30215), 48 h

| SMILES | CC50 [3] [µM] | EC50 [2, 5] [µM] | other results |
| --- | --- | --- | --- |
| COc1cc2nc3n(c(=O)c2cc1Cl)CC[C@@H]1[C@@H]3CCCN1CC(C)C | > 20 |  | Ratio CC50/EC50 [1]: > 32.3; EC50 [2]: 0.62 µM |
| CN1CCC[C@H]2c3nc4ccc(C(F)(F)F)cc4c(=O)n3CC[C@@H]21 |  | 4.3 | selectivity ratio [1]: > 4.7 |
| CN1CCC[C@H]2c3nc4ccc(Cl)cc4c(=O)n3CC[C@@H]21 |  | 4 | selectivity ratio [1]: > 5 |
| CN1CCC[C@H]2c3nc4cc(Cl)c(Cl)cc4c(=O)n3CC[C@@H]21 |  | 2.6 | selectivity ratio [1]: > 7.7 |
| COc1cc2nc3n(c(=O)c2cc1Cl)CC[C@@H]1[C@@H]3CCCN1CC(C)C (racemic) | 1.8 |  | Ratio CC50/EC50 [1]: 10.6; EC50 [2]: 0.17 µM |
| Cc1ccc2nc3n(c(=O)c2c1)CC[C@@H]1[C@@H]3CCCN1C (racemic) |  | 3.1 |  |
| Cc1cccc2nc3n(c(=O)c12)CC[C@@H]1[C@@H]3CCCN1C (racemic) | > 20 | > 10 |  |
| CN1CCC[C@H]2c3nc4cccc(Cl)c4c(=O)n3CC[C@H]21 (racemic) |  | > 10 |  |
| CN1CCC[C@H]2c3nc4cc(Cl)c(C(F)(F)F)cc4c(=O)n3CC[C@H]21 (racemic) | > 20 | 0.27 |  |
| CN(C)CC(=O)N1CCC[C@@H]2c3nc4cc(Cl)c(Cl)cc4c(=O)n3CC[C@H]21 (racemic) | > 20 | 0.72 |  |
| O=C(N1CCOCC1)N1CCC[C@@H]2c3nc4cc(Cl)c(Cl)cc4c(=O)n3CC[C@H]21 (racemic) | > 20 | > 10 |  |
| COc1cc2nc3n(c(=O)c2cc1Cl)CC[C@@H]1[C@@H]3CCCN1C (racemic) | > 20 | 0.43 |  |
| O=c1c2cc(Cl)c(Cl)cc2nc2n1CC[C@@H]1[C@@H]2CCCN1Cc1cnccn1 (racemic) | > 20 | 0.05 |  |
| O=C(C1CCOCC1)N1CCC[C@@H]2c3nc4cc(Cl)c(Cl)cc4c(=O)n3CC[C@H]21 (racemic) | > 20 | > 10 |  |
| CC(C)N1CCC[C@@H]2c3nc4cc(Cl)c(Cl)cc4c(=O)n3CC[C@H]21 (racemic) | > 20 | 0.04 | t1/2 [4]: 41.1 min |
| CN1CCC[C@@H]2c3nc4cc(F)ccc4c(=O)n3CC[C@H]21 (racemic) | > 20 | > 10 |  |
| COc1ccc2c(=O)n3c(nc2c1)[C@@H]1CCCN(C)[C@@H]1CC3 (racemic) |  | 1.8 |  |
| CN1CCC[C@H]2c3nc4cc(Cl)c(Cl)cc4c(=O)n3CC[C@H]21 (racemic) |  | 0.26 |  |
| Cc1ccc2nc3n(c(=O)c2c1)CC[C@@H]1[C@H]3CCCN1C (racemic) | > 20 | 2.8 |  |

| SMILES | CC50 [3] [µM] | EC50 [2, 5] [µM] | other results |
| --- | --- | --- | --- |
| O=c1c2cc(Cl)c(Cl)cc2nc2n1CC[C@H]1NCCC[C@H]21 (racemic) | > 20 | 1.6 |  |
| CN1CCC[C@@H]2c3nc4cc(Cl)ccc4c(=O)n3CC[C@H]21 (racemic) | > 20 | 6 |  |
| COc1cc(Cl)cc2c(=O)n3c(nc12)[C@H]1CCCN(C)[C@@H]1CC3 (racemic) | > 20 | > 10 |  |
| COc1cc2nc3n(c(=O)c2cc1C#N)CC[C@@H]1[C@@H]3CCCN1C (racemic) | > 20 | 3.8 |  |
| O=c1c2cc(Cl)c(Cl)cc2nc2n1CC[C@@H]1[C@@H]2CCCN1Cc1ccccn1 (racemic) | > 20 | 2.53 |  |
| COc1ccc2nc3n(c(=O)c2c1)CC[C@@H]1[C@H]3CCCN1C (racemic) | > 20 | > 10 |  |
| CN1CCC[C@@H]2c3nc4cnccc4c(=O)n3CC[C@H]21 (racemic) |  | > 10 |  |
| Cc1cccc2nc3n(c(=O)c12)CC[C@@H]1[C@H]3CCCN1C (racemic) |  | > 10 |  |
| COc1ccc2nc3n(c(=O)c2c1)CC[C@@H]1[C@@H]3CCCN1C (racemic) |  | 7.3 |  |
| O=c1c2cc(Cl)c(Cl)cc2nc2n1CC[C@@H]1[C@@H]2CCCN1Cc1ccncc1 (racemic) | > 20 | 0.48 |  |
| CN1CCC[C@@H]2c3nc4cc(-c5ccccc5)c(Cl)cc4c(=O)n3CC[C@H]21 (racemic) | 9.4 | 2.1 |  |
| COc1cc(Cl)cc2c(=O)n3c(nc12)[C@@H]1CCCN(C)[C@@H]1CC3 (racemic) |  | > 10 |  |
| COc1cc2nc3n(c(=O)c2cc1Cl)CC[C@@H]1[C@H]3CCCN1C (racemic) |  | 0.38 |  |
| CN1CCC[C@@H]2c3nc4cc(C(F)(F)F)ccc4c(=O)n3CC[C@H]21 (racemic) |  | 0.99 |  |
| CN1CCC[C@H]2c3nc4cnccc4c(=O)n3CC[C@H]21 (racemic) |  | > 10 |  |
| CN1CCC[C@H]2c3nc4cc(F)ccc4c(=O)n3CC[C@H]21 (racemic) |  | > 10 |  |
| CN1CCC[C@@H]2c3nc4cccc(Cl)c4c(=O)n3CC[C@H]21 (racemic) | > 20 | > 10 |  |
| CN1CCC[C@H]2c3nc4ccc(C#N)cc4c(=O)n3CC[C@H]21 (racemic) | > 20 | 2.1 |  |
| CN1CCC[C@@H]2c3nc4cc(Cl)c(C(F)(F)F)cc4c(=O)n3CC[C@H]21 (racemic) |  | 0.34 |  |

| SMILES | CC50 [3] [µM] | EC50 [2, 5] [µM] | other results |
| --- | --- | --- | --- |
| CC(C)CN1CCC[C@@H]2c3nc4cc(Cl)c(Cl)cc4c(=O)n3CC[C@H]21 (racemic) | > 20 | 0.007 | t1/2 [4]: 19.7 min |
| O=c1c2cc(Cl)c(Cl)cc2nc2n1CC[C@@H]1[C@@H]2CCCN1Cc1ccccc1 (racemic) | > 20 | 0.72 |  |
| CN1CCC[C@H]2c3nc4ccc(Cl)cc4c(=O)n3CC[C@H]21 (racemic) |  | 2.2 |  |
| CN1CCC[C@@H]2c3nc4ccc(C#N)cc4c(=O)n3CC[C@H]21 (racemic) |  | 0.67 |  |
| CN(C)C(=O)CN1CCC[C@@H]2c3nc4cc(Cl)c(Cl)cc4c(=O)n3CC[C@H]21 (racemic) | > 20 | 0.3 |  |
| CN1CCC[C@H]2c3nc4ccc(C(F)(F)F)cc4c(=O)n3CC[C@H]21 (racemic) |  | 0.95 |  |
| CN1CCC[C@H]2c3nc4cc(C(F)(F)F)ccc4c(=O)n3CC[C@H]21 (racemic) | > 20 | 6.9 |  |
| O=C(c1ccccc1)N1CCC[C@@H]2c3nc4cc(Cl)c(Cl)cc4c(=O)n3CC[C@H]21 (racemic) | > 20 | > 10 |  |
| CN1CCC[C@@H]2c3nc4ccc(F)cc4c(=O)n3CC[C@H]21 (racemic) | > 20 | > 10 |  |
| CN(C)CCN1CCC[C@@H]2c3nc4cc(Cl)c(Cl)cc4c(=O)n3CC[C@H]21 (racemic) | 8 | 0.18 | selectivity ratio [1]: 44 |
| CN1CCC[C@@H]2c3nc4ccccc4c(=O)n3CC[C@H]21 (racemic) | > 20 | > 10 |  |
| CN1CCC[C@H]2c3nc4cc(-c5ccccc5)c(Cl)cc4c(=O)n3CC[C@H]21 (racemic) | > 20 | 3.4 |  |
| CN1CCC[C@H]2c3nc4ccccc4c(=O)n3CC[C@H]21 (racemic) |  | > 10 |  |
| CC(C)(C)C(=O)N1CCC[C@@H]2c3nc4cc(Cl)c(Cl)cc4c(=O)n3CC[C@H]21 (racemic) | > 20 | > 10 |  |
| CN1CCC[C@H]2c3nc4cc(Cl)ccc4c(=O)n3CC[C@H]21 (racemic) |  | > 10 |  |
| COc1ccc2c(=O)n3c(nc2c1)[C@H]1CCCN(C)[C@@H]1CC3 (racemic) | > 20 | 1.5 |  |
| CC(C)NCCN1CCC[C@@H]2c3nc4cc(Cl)c(Cl)cc4c(=O)n3CC[C@H]21 (racemic) | 6.4 | 0.13 | selectivity ratio [1]: 49 |
| CN1CCC[C@H]2c3nc4ccc(F)cc4c(=O)n3CC[C@H]21 (racemic) |  | > 10 |  |
